# Cneo AK release – Cryptococcus neoformans lysis via adenylate kinase release; C. neoformans lysis, adenylate kinase release luminescence, 4 h; normalised: neutral wells 0, clomiphene wells 100; lysis activity, % at 15 µM; actives 0.2% (n = 360,000); AID 651654;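 active = mean lysis activity across replicates of at least 80%, whatever share of replicates individually reach that level; inactive = mean lysis activity below 80%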
#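 Test system: log-phase Cryptococcus neoformans yeast cells; Quantity: yeast cell density of 5 × 10^6 cells/mL; Buffer or medium: YPD; Doses: single compound concentration per well; Timing: 4 h at 37 °C static, read 1 h later; Measured by: AK luminescence; Read-out basis: lysis from increased AK signal; Control set: Clomiphene as positive control.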
# Ecoli rRNA inh – inhibitors of bacterial rRNA selective over humanized ribosomes. GFP signal change (wild-type ribosome), % (concentration not given with the values). actives 1.6% (n = 350,000). E. coli WT GFP vs humanized-ribosome RFP mutants, fluorescence, 24 h; stronger effect = lower value; DMSO median 0, no signal -100;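 active = significant combined selectivity score with lowered wild-type GFP, culture density cut under 30%, mutant RFP and density less affected; inactive = any of these conditions unmet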
# Yeast superoxide – caloric restriction mimetics inhibiting age-related superoxide in yeast; S. cerevisiae aged cells, superoxide DHE fluorescence; stronger effect = lower value; superoxide response (% of plate mean), % at 10 µM; actives 0.18% (n = 330,000); AID 2690;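 active = superoxide response under a set limit, about three screen SD below normal, cut at about 65% in these data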;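 note: yeast aged for seven days with compound at 30 °C before DHE staining; 100% = average MFI of all compound-treated wells on the plate with controls excluded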
# SUMO Mot1 rescue – inhibitors of SUMOylation pathway: yeast Mot1-301 growth rescue. S. cerevisiae Mot1-301 growth rescue, ATP luminescence, 38.5C; percent above DMSO median, 100 means doubled. growth rescue, % at 18.8 µM. actives 1% (n = 320,000);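 active = every valid replicate shows activation above 250% relative to neutral control wells; inactive = the rest, any valid replicate at or below 250%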;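 note: OY570 slx delta 5 strain wells were the positive control but not used for scaling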
# PglD inh – blocks C. jejuni PglD acetyltransferase activity; purified PglD enzyme, DTNB colorimetric CoA detection; actives 0.098% (n = 360,000); AID 602405; inhibition, % at 12.5 µM; in the data active = inhibition above about 16%, passing the limit was not always enough
# Mot1 SUMO dose – yeast SUMO pathway inhibition in dose response; shares compounds with SUMO Mot1 rescue; S. cerevisiae Mot1-301 galactose growth, ATP luminescence, 24 h; -100 = growth of slx-deleted rescue strain; growth activity, percent, % at 42 µM; 2,300 tested, under 10 active;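 active = Signal drops as the depositor expects, and the fitted half-maximal dose is no more than ten times the top valid tested dose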;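 note: more negative values mean stronger growth rescue toward the control strain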
# Starred values were filed as active, the others as inactive; nt = no result shown; + = active, no number. An excerpt weighted towards active compounds, which were near 2.2% of everything screened.
SMILES,Cneo AK release,Ecoli rRNA inh,Yeast superoxide,SUMO Mot1 rescue,PglD inh,Mot1 SUMO dose
O=C(CSc1nnc(-c2ccc(Br)cc2)o1)Nc1cccc2ccccc12,-1.9,-12.6,90.6,663.4*,4.1,0.0
CC(C)CC#Cc1ccc2c(c1)O[C@@H](CN(C)C(=O)c1ccccn1)[C@@H](C)CN([C@@H](C)CO)S2(=O)=O,-3.4,4.2,nt,nt,-0.5,nt
COc1cccc(NC(=S)N(CCCN2CCC(C)CC2)Cc2cccs2)c1,-1.0,8.7,92.3,0.6,0.6,nt
CC1(OC(=O)C2CCCC2)C(=O)C=C2C=C(c3ccsc3)OC=C2C1=O (stereo not given),-1.3,7.9,92.5,505.8*,2.1,-0.1
CC(C)[N+]1(C)[C@@H]2CC[C@@H]1CC(OC(=O)C(CO)c1ccccc1)C2 (stereo not given in full),4.7,nt,89.9,371.2*,5.1,0.0
Cc1ccc(C(=O)Nc2cccc(C(=O)O)c2)cc1,nt,nt,96.1,-5.7,nt,nt
C[C@H]1CN([C@@H](C)CO)C(=O)c2cccc(NC(=O)Nc3ccccc3)c2O[C@H]1CN(C)C(=O)Nc1ccc(C(F)(F)F)cc1,-5.7,-5.3,nt,nt,1.9,nt
O=C1C2C(c3ccccc3)CC=CC2[C@H](c2ccc3ccccc3c2)N1Cc1ccccc1 (stereo not given in full),-2.0,-6.9,107.4,507.6*,-2.7,-0.8
COc1cc([N+](=O)[O-])cc(/C=N/NC(=O)CSc2nnc(-c3ccccc3)n2C)c1O,nt,nt,119.6,76.9,nt,nt
O=C(COc1ncnc2ccccc12)Nc1ccc(Cl)c(S(=O)(=O)N2CCOCC2)c1,-0.7,-9.5,103.0,383.7*,0.7,0.1
CN1C(=O)C(O)(CC(=O)c2ccccc2O)c2cc(Br)ccc21 (stereo not given),-2.1,-1.0,101.0,-9.3,6.6,0.2
COc1ccc(Cl)cc1N(C(=O)c1ccco1)C(C(=O)NC1CCCC1)c1ccncc1 (stereo not given),-2.7,1.8,100.3,407.3*,5.3,0.3
CCCCC(=O)Nc1cc(OC)c(NC(=O)C2CCCCC2)cc1OC,-1.5,nt,95.0,711.2*,3.7,0.3
C[C@@H]1CN([C@H](C)CO)S(=O)(=O)c2ccc(-c3ccccc3F)cc2O[C@H]1CN(C)C(=O)C1CC1,0.4,-2.3,nt,nt,0.5,nt
CCOc1ccc(CCNC(=O)COC(=O)COc2ccc(C(C)=O)cc2)cc1OCC,1.0,4.9,102.5,+,0.5,-1.2
COc1ccc(Cc2nc3ccc(C(=O)NCCc4ccncc4)cc3o2)cc1OC,-0.3,-4.2,96.4,nt,-0.5,nt
O=C(Nc1ccc(S(=O)(=O)NC2=NCCCCC2)cc1)c1ccc(C(F)(F)F)cc1,nt,-4.7,100.0,450.9*,nt,-0.9
Cc1cc2c(C)ccc(C)c2nc1SCC(=O)c1cccs1,2.5,nt,104.3,591.2*,0.9,-0.5
COc1ccc(-c2cccc([C@H]3[C@@H]4C=CC[C@@H](C)[C@@H]4C(=O)N3Cc3ccccc3)c2)cc1,2.0,13.7,92.3,nt,3.0,nt
CC(=O)N1CCc2cc(S(=O)(=O)CCC(=O)N3CCN(C(=O)c4ccco4)CC3)ccc21,2.0,nt,112.5,436.3*,4.0,0.1
CCNC(=S)N/N=C1\CCCCc2ccccc21,4.8,-16.8,104.9,-3.7,0.1,nt
Cc1ccc(NC(=O)CN2CCN(CCN=CC3=C(O)CC(C)(C)CC3=O)CC2)cc1,nt,nt,100.1,984.7*,nt,0.7
O=C(CCCCCn1c(=O)[nH]c2ccsc2c1=O)NCc1cccs1,0.0,nt,102.3,-2.2,0.3,nt
COC(=O)Cn1c(=O)c2c(nc3n2CC(C)CN3Cc2ccccc2)n(C)c1=O (stereo not given),nt,0.8,104.2,-6.6,nt,nt
Cc1cc(Oc2ccccc2)nc(-c2ccccc2O)n1,2.0,nt,95.0,6.9,-4.0,nt
SMILES,Cneo AK release,Ecoli rRNA inh,Yeast superoxide,SUMO Mot1 rescue,PglD inh,Mot1 SUMO dose
COc1ccccc1NC(=O)CN1CCC(c2nc3ccccc3[nH]2)CC1,-1.8,-14.1,101.0,-3.6,-4.4,nt
CCOc1ccc(S(=O)(=O)N2CCN(CC(O)COc3cccc([N+](=O)[O-])c3)CC2)cc1 (stereo not given),0.0,-0.9,103.9,588.2*,-4.5,0.1
COc1ccccc1-c1cnc2c(c1)C(=O)N([C@@H](C)CO)C[C@H](C)[C@H](CN(C)Cc1cncnc1)O2,-1.1,1.4,nt,nt,0.5,nt
COc1nc(OC)nc(N2CCC(C(=O)NC3CC3)CC2)n1,nt,33.3,104.5,-0.3,nt,nt
COc1ccc(NC(=O)C(c2ccccc2)N2CCN(c3ccccn3)CC2)cc1Cl (stereo not given),nt,-0.1,115.8,754.7*,nt,0.5
COc1ccc(NC(=O)c2ccccc2NC(=O)NC2CCCCC2)cc1,-1.8,nt,107.7,521.9*,-4.5,-0.2
Cc1cc(C)cc(NC(=O)CSc2ccc(-c3ccccn3)nn2)c1,6.7,1.3,108.7,-3.3,-1.4,nt
Cc1noc(C)c1S(=O)(=O)N(C)C[C@@H]1Oc2ccc(NS(=O)(=O)c3ccc(F)cc3)cc2CC(=O)N([C@@H](C)CO)C[C@H]1C,nt,-0.1,nt,nt,nt,nt
Cc1ccc(NC(=O)Cn2c(CCC(=O)O)ccc2-c2cccs2)cc1,1.8,nt,87.5,526.5*,-2.7,0.2
CCS(=O)(=O)N1CC2(C1)[C@@H](c1ccccc1)[C@@H](CO)N2C(=O)C1CCCC1,nt,0.6,nt,nt,nt,nt
CCN(CC)C(=O)C1CCCN(c2ccc([N+](=O)[O-])cc2/C=N/NC(=O)c2cccc(Br)c2)C1 (stereo not given),-1.3,nt,99.6,648.2*,-2.0,-0.1
C[C@@H]1CCCCO[C@H](CN(C)C(=O)C2CCCCC2)[C@@H](C)CN([C@@H](C)CO)C(=O)c2cc(NC(=O)CCCN(C)C)ccc2O1,46.5,-2.5,nt,nt,2.6,nt
COc1ccc(CCN(C)CCCC(C#N)(c2ccc(OC)c(OC)c2)C(C)C)cc1OC (stereo not given),0.5,nt,nt,nt,-1.2,-0.2
COc1ccc(C(=O)Sc2ccc(Cl)cc2)cc1OC,1.7,nt,100.5,+,0.5,0.0
O=C(c1cccnc1)N1CCCC(Nc2ccc(F)cc2)C1 (stereo not given),0.5,4.0,94.0,595.3*,-2.5,-0.5
Cc1ccc(-c2nc3c(Cl)cc(C(F)(F)F)cn3c2Cc2ccsc2)cc1,nt,-6.6,nt,nt,nt,nt
C[C@@H]1CN([C@@H](C)CO)C(=O)c2cc(NC(=O)Nc3ccc(C(F)(F)F)cc3)ccc2O[C@@H](C)CCCCO[C@@H]1CN(C)Cc1ccccc1,5.2,4.6,nt,nt,-0.5,nt
CCOC(=O)C1CCN(C(=O)COc2ccc(S(=O)(=O)N3CCOCC3)cc2C)CC1,0.5,20.2,86.2,717.9*,-1.5,0.4
COc1cccc(OC)c1C(=O)Nc1ccc2c(c1)N(S(=O)(=O)c1cccs1)CCC2,-0.7,4.8,93.5,490.2*,-11.9,0.4
O=S(=O)(Nc1ccc(Cc2ccncc2)cc1)c1ccc(Br)cc1,nt,nt,111.4,3.9,nt,nt

# Assay outcomes (PubChem BioAssay)
